Legend:
[1] = tested on: rhinovirus A2; assay: Antiviral activity against HRV2 in HeLa cells by CPE assay; assay type: functional; parameters: unit not given here
Summary of the method: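 HRV-2 stock grown in HeLa cells. 1-day-old confluent HeLa monolayers were given compound in test medium (2% NCS) plus virus at MOI 0.01 after medium removal. CPE was scored 72 h post-infection by crystal violet uptake, with six uninfected and six infected untreated wells per plate and pleconaril as reference. IC50 was taken from mean dose-response curves of at least three separate experiments.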

[2] = Selectivity index, ratio of CC50 for HeLa cells to IC50 for HRV2; assay type: functional
Summary of the method: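 Computed as CC50 (HeLa, 72 h crystal violet viability) divided by IC50 (HRV-2 CPE inhibition in HeLa, 72 h), both in µg/mL.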

[3] = tested on: HeLa; assay: Cytotoxicity against human HeLa cells; assay type: cell-based; parameters: unit not given here
Summary of the method: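 2-day-old confluent HeLa monolayers were exposed to serial 2-fold compound dilutions for 72 h at 37 °C, 5% CO2. Cells were fixed and stained with crystal violet formalin, and the dye was extracted and read at 550/630 nm. Viability was expressed as percent of the mean of six mock-treated controls. CC50 is the concentration cutting viability by 50%.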

| SMILES | logIC50 [1] | logSI [2] | logCC50 [3] |
| --- | --- | --- | --- |
| Cc1cc(CCCOc2c(C)cc(-c3ccc(-c4ccccc4)cc3)cc2C)on1 | 1.7 | 0 | 1.7 |
| Cc1cc(CCCOc2c(C)cc(-c3ccc(OC(F)(F)F)cc3)cc2C)on1 | 0.05 | 1 | 1.03 |
| Cc1cc(CCCOc2c(C)cc(-c3ccccc3C)cc2C)on1 | -1.09 | 1.76 | 0.66 |
| Cc1cc(CCCOc2c(C)cc(-c3ccc(Br)cc3)cc2C)on1 | -0.15 | 0.85 | 0.68 |
| Cc1ccc(C)c(-c2cc(C)c(OCCCc3cc(C)no3)c(C)c2)c1 | 1.06 | 0.6 | 1.7 |
| Cc1cc(CCCOc2c(C)cc(-c3ccc(C=O)cc3)cc2C)on1 | -1.09 | 2.09 | 1 |
| CC(=O)c1ccc(-c2cc(C)c(OCCCc3cc(C)no3)c(C)c2)cc1 | -0.63 | 2.33 | 1.7 |
| C=Cc1ccc(-c2cc(C)c(OCCCc3cc(C)no3)c(C)c2)cc1 | -0.9 | 3.2 | 2.3 |
| Cc1cc(CCCOc2c(C)cc(-c3cc(F)c(F)c(F)c3)cc2C)on1 | -1.46 | 3.34 | 1.88 |
| Cc1cc(CCCOc2c(C)cc(-c3ccc(F)c(C)c3)cc2C)on1 | -1.82 | 3.1 | 1.28 |
| Cc1cc(CCCOc2c(C)cc(-c3cc(C(F)(F)F)cc(C(F)(F)F)c3)cc2C)on1 | 1.7 | 0 | 1.7 |
| Cc1cc(CCCOc2c(C)cc(-c3cccc(F)c3)cc2C)on1 | -1.4 | 2.36 | 0.96 |
| Cc1cc(CCCOc2c(C)cc(-c3ccc(C(F)(F)F)cc3)cc2C)on1 | -0.97 | 2.05 | 1.08 |
| Cc1cc(CCCOc2c(C)cc(-c3cccc([N+](=O)[O-])c3)cc2C)on1 | -1.47 | 2.25 | 0.79 |
| Cc1cc(CCCOc2c(C)cc(-c3ccc(F)cc3F)cc2C)on1 | -2.3 | 3.2 | 0.9 |
| COc1cc(-c2cc(C)c(OCCCc3cc(C)no3)c(C)c2)cc(OC)c1OC | -0.54 | 1.53 | 1 |
| Cc1cc(CCCOc2c(C)cc(-c3ccc(C)c(C)c3)cc2C)on1 | -1.31 | 1.97 | 0.66 |
| Cc1cc(CCCOc2c(C)cc(-c3cccc(C(F)(F)F)c3)cc2C)on1 | -1.24 | 2.32 | 1.08 |
| Cc1cc(CCCOc2c(C)cc(-c3cccc4ccccc34)cc2C)on1 | -0.2 | 1.16 | 0.96 |
| Cc1cc(CCCOc2c(C)cc(-c3ccc(F)cc3)cc2C)on1 | -2.05 | 3.74 | 1.7 |
| Cc1cc(CCCOc2c(C)cc(-c3noc(C(F)(F)F)n3)cc2C)on1 [PLECONARIL] | -1.7 | 2.8 | 1.1 |

From ChEMBL document CHEMBL1148737, “Quantitative structure-activity relationship studies of [(biphenyloxy)propyl]isoxazole derivatives. Inhibitors of human rhinovirus 2 replication” (J Med Chem, 2007)
